Results published in paper PMC6579116 (Macromolecular bioscience, 2019).

What was measured:
[1] = Treatment study serum chemistry; type: in vivo, mouse; settings: for Creatine: 6 mg/kg
[2] = TEM analysis of nanofiber formation, diameter and length; type: physicochemical; settings: 1 mM in PBS, 30 measurements from three images; for Length, Average / Length, Median: ImageJ
In short: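 Nanofiber diameter and length were measured by hand on TEM images in ImageJ; overlapping fibers ruled out automated tracing.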

[3] = tested on: atherosclerosis in LDLR KO mice fed high fat diet; test: Atherosclerosis treatment study; type: in vivo, mouse; settings: both sexes; IV twice per week for 8 weeks
In short: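 LDLR KO mice on high-fat diet (20% fat, 0.2% cholesterol, 34% sucrose) from 4 weeks of age. After 14 weeks on diet, IV injection under isoflurane (dorsal penile vein, males; retro-orbital, females) twice weekly for 8 weeks. […] Controls: PBS, scrambled PA. Aortic root sections stained with Oil Red O; plaque area/total root area. n=8–10 mice/group; ANOVA with post-hoc t-test.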

[4] = male LDLR KO mice, IV twice per week for 8 weeks

| Compound | liver toxicity: aspartate aminotransferase (AST) in the blood in comparison to PBS, male mice [1, 4] | Creatine ([1]; mouse, in vivo, iv) | Diameter, Max. [2] [nm] | Diameter, Min. [2] [nm] | Length, Max. [2] [nm] | Length, Min. [2] [nm] | Length, Average [2] [nm] | Length, Median [2] [nm] | liver toxicity: aspartate aminotransferase (AST) in the blood in comparison to PBS, male mice ([1]; mouse, in vivo, iv) | reversal of atherosclerosis from baseline levels [3] |
| --- | --- | --- | --- | --- | --- | --- | --- | --- | --- | --- |
| C16-V2A2E2-G-DWFKAFYDKVAEKFKEAF-NH2 [ApoA1 PA] | Neither ApoA1-LXR PAs nor ApoA1 PAs increased AST levels | 0(0–0.1) 0(0–0.1) 0(0–0.1) U/L | 14.4 | 6.2 | 2183.3 | 39.4 | 626.9 | 615.9 |  |  |
| C16-V2A2E2-C-DWFAKDYFKKAFVEEFAK-NH2 [Scr PA] | significantly elevated levels | 0(0–0.1) 0(0–0.1) 0(0–0.1) U/L | 18.3 | 8.8 | 1472.9 | 30.0 | 403.8 | 257.6 |  |  |
| O=C(O)Cc1cccc(OCCCN(Cc2cccc(C(F)(F)F)c2Cl)CC(c2ccccc2)c2ccccc2)c1 [LXR, GW3965, reference compound] |  |  |  |  |  |  |  |  | significantly elevated levels | approximately 5% |
